# ChEMBL document CHEMBL1143736, “Synthesis and antimycobacterial activity of 4-(5-substituted-1,3,4-oxadiazol-2-yl)pyridines” (Bioorg Med Chem, 2007)
# Tests used:
# Type in all cases: functional
# [1] = test system: Mycobacterium tuberculosis; experiment: Antimycobacterial activity against streptomycin, isoniazid, ethambutol-resistant Mycobacterium tuberculosis CIBIN 112 isolates
# Outline: (§1)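 Modified microplate Alamar Blue assay (MABA). Inoculum came from a log-phase culture matched to McFarland 1, diluted 1:50 in Middlebrook 7H9 to 6 × 10^6 CFU/mL, and prepared just before inoculation.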
# [2] = test system: Mycobacterium tuberculosis; experiment: Antimycobacterial activity against streptomycin and isoniazid-resistant Mycobacterium tuberculosis CIBIN 675 isolates; outline: as §1
# [3] = test system: Mycobacterium tuberculosis; experiment: Antimycobacterial activity against streptomycin, isoniazid, rifampicin, pyrazinamide-resistant Mycobacterium tuberculosis CIBIN 234 isolates; outline: as §1
Compound,MIC [1] [µM],MIC [2],MIC [3] [µM]
CCCCCCCCCCCCCCCCCc1nnc(-c2ccncc2)o1,2.59,10.4 µM,20.8
O=[N+]([O-])c1cc(-c2nnc(-c3ccncc3)o2)cc([N+](=O)[O-])c1,12.8,25.5 µM,25.5
FC(F)(F)c1nnc(-c2ccncc2)o1,37.2,37.2 µM,37.2
CC[C@@H](CO)NCCN[C@@H](CC)CO [ETHAMBUTOL],78.3,–,–
COc1cc(-c2nnc(-c3ccncc3)o2)cc(OC)c1OC,14.1,28.2 µM,28.2
CN(C)c1ccc(-c2nnc(-c3ccncc3)o2)cc1,30,30 µM,30
CO[C@H]1/C=C/O[C@@]2(C)Oc3c(C)c(O)c4c(O)c(c(/C=N/N5CCN(C)CC5)c(O)c4c3C2=O)NC(=O)/C(C)=C\C=C\[C@H](C)[C@H](O)[C@@H](C)[C@@H](O)[C@@H](C)[C@H](OC(C)=O)[C@@H]1C [RIFAMPIN],3.79,0.94 µM,122
O=[N+]([O-])c1ccc(-c2nnc(-c3ccncc3)o2)cc1,29.9,29.9 µM,29.9
Cc1nnc(-c2ccncc2)o1,49.7,49.7 µM,49.7
ClCc1nnc(-c2ccncc2)o1,41,41 µM,41
NNC(=O)c1ccncc1 [ISONIAZID],29.2,29.2 µM,58.4
O=[N+]([O-])c1ccccc1-c1nnc(-c2ccncc2)o1,29.9,29.9 µM,29.9
CCCCCCCCCCCCCCCc1nnc(-c2ccncc2)o1,2.8,11.2 µM,22.4
c1cc(-c2nnc(-c3ccncc3)o2)ccn1,35.7,35.7 µM,35.7
c1ccc(-c2nnc(-c3ccncc3)o2)cc1,35.9,35.9 µg/mL,35.9
CN[C@@H]1[C@H](O[C@H]2[C@H](O[C@H]3[C@H](O)[C@@H](O)[C@H](N=C(N)N)[C@@H](O)[C@@H]3N=C(N)N)O[C@@H](C)[C@]2(O)C=O)O[C@@H](CO)[C@H](O)[C@H]1O (stereo in doubt) [STREPTOMYCIN],55,6.87 µM,55
